Experimental data from ChEMBL document CHEMBL5252514, “Conopeptide-Derived κ-Opioid Agonists (Conorphins): Potent, Selective, and Metabolic Stable Dynorphin A Mimetics with Antinociceptive Properties” (J Med Chem, 2016).
Where a SMILES comes first, the peptide text is derived from it.

Experiments:
[1] = biological target: Kappa-type opioid receptor (Homo sapiens, UniProt P41145); assay: Displacement of [3H]U69593 from human kappa opioid receptor expressed in CHO-K1 cells incubated for 1 hr by 1450 microbeta scintillation counter analysis; type: cell-based
How it was run: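 Membranes from transiently KOR-transfected CHO-K1 cells (~2 µg/well) used in SPA with 3H-U69,593 (1 nM). Competitor ranged 1 pM–10 µM in 50 mM Tris-HCl pH 7.4, 5 mM MgCl2, 0.1% BSA. Incubated 1 h at room temperature with shaking. Nonspecific binding defined with 10 µM dynorphin A. Sigmoidal dose-response fit; at least three independent experiments in triplicate.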

[2] = Metabolic stability in Wistar rat plasma assessed as half life by HPLC analysis; type: ADME, cell-free
How it was run: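 Peptide at 1 mg/mL in sterile PBS pH 7.4 was mixed 1:1 with thawed, centrifuged Wistar rat plasma supernatant and incubated at 37°C in triplicate. Samples at 0, 1, 2, 3, 4, 6 and 24 h were quenched with acetonitrile and then 2% TFA/water, and analysed by HPLC with inline electrospray MS.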

Sequence of Kappa-type opioid receptor (P41145 whole entry): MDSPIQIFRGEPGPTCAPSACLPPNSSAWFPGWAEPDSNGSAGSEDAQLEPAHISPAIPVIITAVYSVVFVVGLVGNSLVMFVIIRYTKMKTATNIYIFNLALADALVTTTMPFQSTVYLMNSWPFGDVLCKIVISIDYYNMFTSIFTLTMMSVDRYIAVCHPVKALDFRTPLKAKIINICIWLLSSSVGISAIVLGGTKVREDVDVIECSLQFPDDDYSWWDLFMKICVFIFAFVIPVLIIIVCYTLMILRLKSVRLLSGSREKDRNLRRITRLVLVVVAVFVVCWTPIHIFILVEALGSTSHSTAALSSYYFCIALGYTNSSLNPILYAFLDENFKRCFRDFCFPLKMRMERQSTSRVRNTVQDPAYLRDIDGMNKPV

Compound	Ki [1] [µM]	half-life [2] [h]
N=C(N)NCCC[C@@H](NC(=O)[C@@H](CCCNC(=N)N)NC(=O)[C@@H]1CCCN1C(=O)c1ccccc1)C(=O)N[C@@H](CCC(N)=O)C(=O)N[C@H](CN[C@H]1CSSC[C@@H](C(N)=O)NC1=O)CC1CCCCC1	0.135	16
CC[C@H](C)[C@H](NC(=O)[C@H](CCC(N)=O)NC(=O)[C@H](CCCNC(=N)N)NC(=O)[C@@H](N)CCCNC(=N)N)C(N)=O (H-RRQI-NH2)	23	–
